Assay results from paper PMC4727981 (Archives of biochemistry and biophysics, 2015).
Several values for one entry are separate records, joined by “and”; a condition that tells them apart may be missing. Equal entries are not always repeated. Where two headings read alike, the source gives them in different places.

Key:
human KIAA1363 [1] = target: T1, human KIAA1363 (Homo sapiens, UniProt Q6PIU2); assay type: biochemical; settings: data not shown
T1 sequence (Q6PIU2 1-416 isoform Q6PIU2-2): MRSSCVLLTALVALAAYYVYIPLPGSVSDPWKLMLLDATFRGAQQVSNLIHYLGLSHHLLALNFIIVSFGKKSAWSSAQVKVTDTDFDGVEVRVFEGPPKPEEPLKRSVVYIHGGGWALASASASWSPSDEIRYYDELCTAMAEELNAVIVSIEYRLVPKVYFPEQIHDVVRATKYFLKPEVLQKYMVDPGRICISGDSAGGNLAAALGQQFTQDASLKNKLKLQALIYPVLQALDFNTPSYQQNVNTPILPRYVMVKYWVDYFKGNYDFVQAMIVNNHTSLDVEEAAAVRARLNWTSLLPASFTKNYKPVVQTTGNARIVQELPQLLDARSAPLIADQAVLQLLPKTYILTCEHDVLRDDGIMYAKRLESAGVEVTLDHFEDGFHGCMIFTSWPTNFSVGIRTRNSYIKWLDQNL

recombinant PON1^Q192 = recombinant PON1^Q192 ref 30; cited from earlier work
recombinant PON1^R192 = recombinant PON1^R192 ref 30; cited from earlier work
[2] = tested on: KIAA1363 in mouse brain membranes; settings: cited from earlier work
recombinant CES1 = recombinant CES1 ref 7; cited from earlier work
human CES1 = target: T2, human CES1 (Homo sapiens, UniProt P23141); assay type: biochemical; settings: for kinact/Ki (bimolecular rate constant): linear fit
T2 sequence (P23141 18-566 isoform P23141-3 limits assumed): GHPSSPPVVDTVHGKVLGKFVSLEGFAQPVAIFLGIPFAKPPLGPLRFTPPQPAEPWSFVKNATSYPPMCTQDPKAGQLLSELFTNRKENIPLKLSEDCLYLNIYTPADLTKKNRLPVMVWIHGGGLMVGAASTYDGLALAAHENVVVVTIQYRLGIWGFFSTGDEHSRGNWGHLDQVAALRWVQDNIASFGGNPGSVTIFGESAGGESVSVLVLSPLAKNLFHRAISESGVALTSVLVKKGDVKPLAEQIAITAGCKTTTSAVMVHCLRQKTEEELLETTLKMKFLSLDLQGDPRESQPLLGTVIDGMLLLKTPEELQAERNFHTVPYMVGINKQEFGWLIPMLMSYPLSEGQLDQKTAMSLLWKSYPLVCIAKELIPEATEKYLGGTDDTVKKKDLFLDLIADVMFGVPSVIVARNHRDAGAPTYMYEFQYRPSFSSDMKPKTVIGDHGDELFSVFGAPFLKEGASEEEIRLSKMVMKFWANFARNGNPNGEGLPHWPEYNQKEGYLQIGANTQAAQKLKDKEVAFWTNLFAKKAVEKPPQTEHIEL
Procedure, shortened: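 Oxon at various concentrations plus 4-MUBA (250 μM) prewarmed 5 min at 37°C. Lysate (0.1 mg/ml final) then starts the reaction. 4-Methylumbelliferone fluorescence ([…]) is followed 45 min, with the mock-lysate signal subtracted. Curves are fit to a single exponential without reactivation to give kobs per concentration. Ki′ is substrate-corrected (Km 227 μM).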

human KIAA1363 [3] = target: T1, human KIAA1363; assay type: biochemical; settings: for kreact (calculated reactivation rate constant): calculated with Eqn. 7 / kinact ratio
[4] = tested on: KIAA1363 in mouse brain membranes; settings: 1 nM [3H]-CPO, cited from earlier work
human KIAA1363 [5] = target: T1, human KIAA1363; assay: Reactivation of oxon-inhibited KIAA1363 activity after 100-fold dilution; assay type: biochemical; settings: CPO 1 μM 15 min, diluted 100-fold, up to 60 min at 37°C
Procedure, shortened: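 KIAA1363-transfected COS-7 lysate (1 mg/ml protein, 50 mM Tris-HCl pH 7.4) preincubated 15 min at 37°C with 1 μM oxon in ethanol (2% v/v), or ethanol alone as control. Reactions are diluted 1:100 in the same buffer and incubated 60 min at 37°C. Aliquots are taken every 10 min to assay residual 4-MUBA hydrolysis by fluorescence.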

[6] = means of 2–4 independent experiments

CCCCCCCC/C=C\CCCCCCCC(=O)Oc1ccc2c(C)cc(=O)oc2c1 [4-methylumbelliferyl oleate]
hydrolysis by KIAA1363 (human KIAA1363 [1]): could not detect any activity

CCOP(=O)(OCC)Oc1nc(Cl)c(Cl)cc1Cl [CPO, O,O′-Diethyl 3,5,6-trichloro-2-pyridyl phosphate]
catalytic efficiency for hydrolysis of CPO (recombinant PON1^Q192): 90000 M⁻¹ s⁻¹
catalytic efficiency for hydrolysis of CPO (recombinant PON1^R192): 150000 M⁻¹ s⁻¹
hydrolysis (turnover) of CPO by KIAA1363 ([2]; 1 nM CPO, 60 min ref 9): 100%
hydrolysis of CPO by KIAA1363 ([2]; 60 min incubation ref 9): hydrolyzed completely
hydrolysis of 1 nM [3H]-CPO by brain membranes from wildtype mice ([2]; 60 min incubation ref 10): completely hydrolyzed
kinact/Ki (recombinant CES1): ~ 10^7 s^−1M^−1
kinact/Ki (bimolecular rate constant) (human CES1): 6.7(±4.2) × 10^6 s^−1M^−1
kinact/Ki (human CES1; representative graph Fig. 6B, assuming Ki ≫ [I]): 2.5 × 10^6 s^−1M^−1
corrected kinact/Ki, fold higher than for PO (human KIAA1363 [3]): ~ 10 fold
kinact/Ki (corrected bimolecular rate constant) (human KIAA1363 [3]): 4.4(±0.4) × 10^6 s^−1M^−1
ratio kinact/kreact (phosphorylation/dephosphorylation) (human KIAA1363 [3]): 16
kreact (calculated reactivation rate constant) (human KIAA1363 [3]): 0.0004 s⁻¹ and 0.00043 ± 0.00019 s⁻¹
kinact (human KIAA1363 [3]; [6]): 0.0069 ± 0.0007 s⁻¹
kinact (human KIAA1363 [3]; representative graph Fig. 6A): 0.0062 s⁻¹
added CPO covalently bound to KIAA1363 ([4]; 5 min ref 10): 48 mol %
added CPO present as diethylphosphoryl (non-aged) adduct ([4]; 5 min ref 10): 44 mol %
added CPO present as monoethylphosphoryl (aged) adduct ([4]; 5 min ref 10): 4 mol %
CPO completely hydrolyzed to trichloropyridinol and diethylphosphate ([4]; 60 min ref 10): 75 mol %
added CPO as covalent phosphoryl adduct on KIAA1363 ([4]; 60 min ref 10): 25 mol %
added CPO present as diethylphosphoryl adduct ([4]; 60 min ref 10): 13 mol %
added CPO present as monoethylphosphoryl adduct ([4]; 60 min ref 10): 12 mol %
kreact determined by dilution approach (human KIAA1363 [5]): 0.00038 s⁻¹

CCOP(=O)(OCC)Oc1ccc([N+](=O)[O-])cc1 [PO, O,O′-diethyl p-nitrophenyl phosphate]
kinact/Ki (bimolecular rate constant) (human CES1): 1.5 × 10^6 s^−1M^−1
kinact, fold lower than kinact for CPO (human KIAA1363 [3]): 7.5 fold
kinact/Ki (corrected bimolecular rate constant) (human KIAA1363 [3]): 0.4 × 10^6 s^−1M^−1
ratio kinact/kreact (phosphorylation/dephosphorylation) (human KIAA1363 [3]): 3.4
kreact (calculated reactivation rate constant) (human KIAA1363 [3]): 0.0003 s⁻¹
kinact (human KIAA1363 [3]; [6]): 0.00092 s⁻¹

CCCCCCCC/C=C\CCCCCCCC(=O)O[C@H]1CC[C@@]2(C)C(=CC[C@H]3[C@@H]4CC[C@H]([C@H](C)CCCC(C)C)[C@@]4(C)CC[C@@H]32)C1 [cholesteryl oleate]
hydrolysis by KIAA1363 (human KIAA1363 [1]): could not detect any activity
